These results are taken from paper PMC5851871 (Bioorganic & medicinal chemistry letters, 2018).

The target of experiment [1] is T1, thrombin (Homo sapiens, UniProt P00734). The experiment in a line: Michaelis-Menten kinetics of Spectrozyme TH hydrolysis. Conditions: Michaelis-Menten kinetic studies. Format: biochemical. The essentials:
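Thrombin hydrolysis of Spectrozyme TH, a chromogenic substrate, was read spectrophotometrically at pH 7.4 and 25 °C. The substrate was varied at several test compound levels up to 40 μM. VMAX and KM were taken from Michaelis-Menten analysis to assign the inhibition mechanism.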

Experiment [2] relates to recombinant thrombin mutants (exosite 2 Ala replacements). Kind of experiment: Inhibition of recombinant exosite 2 alanine mutant versus wild-type thrombins. Format: biochemical. To be noted: 11 single Ala mutants of exosite 2, Spectrozyme TH, pH 7.4, 25 °C.
For experiment [3], the target named is thrombin cleavage of human fibrinogen (Homo sapiens, UniProt P00734). Kind of experiment: PAGE densitometry of thrombin cleavage of fibrinogen. The experiment is classed as biochemical. To be noted: for Maximal inhibition of fibrinogen cleavage (ΔY against fibrinogen): saturating inhibitor, 4.7 μM fibrinogen, 6 nM thrombin, pH 7.4, 25 °C. In short, it runs like this:
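Thrombin (6 nM) cleaved human fibrinogen (4.7 μM) with test compound at 0 to 150 μM. Fibrinogen cleavage was monitored by polyacrylamide gel electrophoresis.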

The target of experiment [4] is T1, thrombin. Kind of experiment: Thrombin inhibition, chromogenic substrate hydrolysis assay. The experiment is classed as biochemical. To be noted: 20 mM Tris-HCl pH 7.4, 25 mM CaCl2, 100 mM NaCl, 0.1% PEG 8000, 25 °C, ± 1 S.E.
Experiment [5] has as its target T1, thrombin. To be noted: inhibition of human thrombin by peptides; cited from earlier work.

As for `CCOC(=O)c1c(C)oc2cc(OCCc3ccccc3)c(OCc3oc4cc(OC)c(OS(=O)(=O)[O-])cc4c3C(=O)OCC)cc12.[Na+]` [2c], at thrombin [1], the Mechanism of inhibition result is recorded as “noncompetitive inhibitor”. Also, the “IC50 of mutant versus wild-type thrombin” value in experiment [2] was “virtually no difference in IC50 between wild-type and mutant thrombin except for Arg233Ala and Lys235Ala proteins”. For the same molecule, the “Maximal inhibition of fibrinogen cleavage (ΔY against fibrinogen)” value in experiment [3] was “about 70±8%”. Besides, the “Fibrinogen cleavage continuing at saturating inhibitor” value in experiment [3] (saturating levels of inhibitor) is “approximately 30%”.
As for `CCOC(=O)c1c(C)oc2cc(OCC3CCCCC3)c(OCc3oc4cc(OCC5CCCCC5)c(OS(=O)(=O)[O-])cc4c3C(=O)OCC)cc12.[Na+]` [2h], the “ΔY (efficacy of inhibition)” value on thrombin [4] was ~ 90%.
On to `CCOC(=O)c1c(C)oc2cc(OCc3ccccc3)c(OCc3oc4cc(OCC5CCCCC5)c(OS(=O)(=O)[O-])cc4c3C(=O)OCC)cc12.[Na+]` [2i], for which, at thrombin [1], the Mechanism of inhibition entry is “mixed inhibition”. For the same molecule, the “IC50 of mutant versus wild-type thrombin” value in experiment [2] is “potency changed significantly for several mutants including Arg165Ala, Lys169Ala, Arg175Ala, Arg233Ala and Lys236Ala”. Also, the “Maximal inhibition of fibrinogen cleavage (ΔY against fibrinogen)” value in experiment [3] was “greater than 90%”.
Turning to “Fibrinogen peptide (410 – 427): allosteric peptide inhibitor of thrombin, literature value from ref 18”, the IC50 with thrombin [5] was 130 µM.
